Screening results from PubChem BioAssay.
Sampled rows, rich in hits. Any-hit rate of the full collection: about 1.9%.
Tb hexokinase: T. brucei hexokinase 1 inhibition; inhibition, % at 10 µM; 0.11% of 220,000 active; recombinant TbHK1, G6PDH-coupled NADH A340;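 active = inhibition of 50% or more in the single-dose primary screen; inactive = inhibition below 50%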
Ins promoter up: MIN6 insulin promoter up-regulation. MIN6 insulin promoter-GFP reporter, high-content imaging; stronger effect = higher value. z-score at 5 µM. 0.3% of 190,000 active. AID 1625;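 active = z-score above 3 at 5 µM with at least 500 cells counted in the well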
Autophagy mod: alters autophagy in cells; MEF GFP-LC3 puncta imaging; test concentration mostly 10 µM; 0.98% of 190,000 active; calls only at 10 µM (by protocol);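 active = percentage of spot-positive cells more than 3 SD above its plate mean, without a fluorescence outlier flag or 80% toxicity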;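 note: spot-positive cell cutoff set from DMSO-treated cells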
MT stabilizer: microtubule stabilizers in HeLa cells. HeLa tubulin immunostaining HCS, 24 h; share of cells brighter than vehicle mean+2SD. 0.83% of 200,000 active. % tubulin-high responders, % at 10 µM. AID 2205;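 active = plate Z-score above 3 for both tubulin-high and condensed-nucleus cell shares, with cell loss under 80%, at 10 µM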;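 note: anti alpha tubulin signal scored within the nucleus-defined area of each cell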
bCat nuc transl: alters nuclear translocation of beta-catenin in HeLa cells; AID 1665; immunofluorescence imaging; 0.3% of 190,000 active; nuclear translocation activity, % at 5 µM;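 active = nuclear translocation activity above 50% at 5 µM, with a well cell count of 50 or more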;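 note: per-cell ratio of nuclear to cytoplasmic median beta-catenin stain intensity; plate controls were DMSO negative control for no effect and GSK-3 inhibitor IX positive control for full effect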
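Test system: human HeLa cell line; Doses: 5 µM primary, 0.02–20 µM confirmation; Incubation: 24 h compound exposure, 37°C; Detection: beta-catenin immunofluorescence imaging with DAPI; Read-out: beta-catenin nuclear/cytoplasmic ratio, % activation.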
An asterisk follows results filed as active; i = inactive; nt = no result given; + = active, no number.

SMILES	Tb hexokinase	Ins promoter up	Autophagy mod	MT stabilizer	bCat nuc transl
COc1ccc(CN(CC2CCC(C(=O)O)CC2)C(=S)Nc2cccc(C)c2)cc1 (configuration not stated)	-7.7	3.65*	i	1.9	-0.1
COc1ccccc1NC(=O)c1csc(-n2nc(C)cc2C(F)(F)F)n1	2.7	0.53	i	5.5	nt
CN(C)c1ccc(/C=C2\CCC/C(=C\c3ccccc3)C2=O)cc1	-4.8	nt	i	9.3*	4.3
COc1cccc(/C=N/NC(=S)Nc2cccnc2)c1	-27.0	-0.4	+	3.1	-3.6
Nc1nc(N2CCCCC2)c(C=O)c(N2CCCCC2)n1	-4.9	-0.74	+	6.3	0.2
COc1ccc(Nc2oc(-c3ccc(Cl)cc3)nc2C#N)cc1	-11.6	-0.24	i	39.4*	63.3*
Cc1ccc(N2CC(C(=O)O)CC2=O)cc1 (configuration not stated)	-4.5	-0.73	i	5.6	-0.8
COC(=O)c1cccc(NS(=O)(=O)c2ccc(OC)cc2)c1C	3.2	nt	i	35.0*	53.2*
CC(C)n1c(O)c(N=Nc2ccc(Cl)nn2)c2ccccc21	-10.6	0.59	+	3.8	3.3
CC(=O)CC1=NC(C)(C)Cc2ccccc21	-15.8	-0.12	i	3.0	1.3
COc1ccc(/C=N\NC(=O)c2c(C)nc3ccc(Br)cn23)cc1	-11.2	0.7	i	20.2*	53.4*
COc1ccc(CC(=O)Nc2ccc(OC)nc2)cc1	-4.9	0.05	i	5.3	-1.6
COc1ccc2c(Cl)c(C(=O)N/N=C/c3ccc4c(c3)OCO4)sc2c1	-2.2	0.87	i	12.0	-0.6
O=C(Oc1cccc(NC2=NS(=O)(=O)c3ccccc32)c1)c1cccnc1	-8.6	0.15	i	0.5	0.5
CNNC(=S)Nc1cccc(SC)c1	-5.8	-0.1	nt	nt	0.8
CCN(CC)c1ccc2c(C)c(Cl)c(=O)oc2c1	-2.4	-1.34	i	3.6	1.2
Oc1ccccc1-c1nc(NCC2CCCO2)c2ccccc2n1 (configuration not stated)	-4.7	0.02	i	2.5	1.8
O=C(Nc1ccccc1N(C(=O)c1ccco1)S(=O)(=O)c1cccs1)c1ccco1	-4.5	-1.48	i	11.4*	nt
COc1ccc(OC)c(/C=N/Nc2nncn2/N=C/c2cc(OC)ccc2OC)c1	-16.6	-0.29	i	31.5*	nt
COc1cccc(/C=C/C(=O)c2cccc([N+](=O)[O-])c2)c1OC	-6.8	0.04	+	6.6	0.7
O=C(c1cn(-c2ccccc2)nc1-c1ccccc1)N1CCN(c2ccccn2)CC1	0.8	-0.07	i	36.0*	-4.0
CN1/C(=C\C=C(/C#N)C(=O)Nc2ccccc2F)C(C)(C)c2ccccc21	26.6	nt	i	2.3	1.7
Cc1cc(C(=O)N=Nc2c(O)n(C(C)C)c3ccccc23)n[nH]1	-31.9	-1.39	i	2.3	-2.6
COc1cc2c(cc1OC)C(c1cccs1)N(C(=O)c1ccc(S(=O)(=O)N(C)C)cc1)CC2 (configuration not stated)	-18.0	-0.32	nt	nt	-0.8
CN1C=CC=C/C1=C1/SC(=S)N(Cc2ccccc2)C1=O	-9.9	0	i	1.3	nt
SMILES	Tb hexokinase	Ins promoter up	Autophagy mod	MT stabilizer	bCat nuc transl
COc1cc(/C=N/Nc2nncn2/N=C/c2ccc(O)c(OC)c2)ccc1O	-26.4	0.8	i	3.0	-3.4
COc1ccc(NC(=O)c2ccccc2NC(=O)CSc2ccccc2)cc1	-3.8	-0.62	i	1.6	2.4
Cc1cccc(NC(=S)N(Cc2ccc(Cl)cc2)Cc2ccc(C(=O)O)cc2)c1	5.6	-0.78	+	3.5	1.1
CCNc1ccc(P(=O)(c2ccccc2)c2ccccc2)cc1	-7.6	0.1	i	6.1	0.5
COc1ccc(NC(=O)C(Cl)=C(Cl)Cl)cn1	2.6	-1.48	i	5.5	-0.1
C=CCn1c(O)c(N=NC(=O)CNC(=O)c2ccco2)c2ccccc21	6.0	-0.09	i	12.5*	-0.8
Cc1ccc(-n2sc3ccccc3c2=O)cc1S(=O)(=O)N1CCCCC1	92.5*	-0.44	i	2.3	0.2
COc1ccc(NC(=O)CSc2ccc3c4c(cccc24)C(=O)c2ccccc2-3)cc1	20.1	nt	+	14.5	nt
